In ChEMBL document CHEMBL1129481, “Interactions of flavonoids and other phytochemicals with adenosine receptors” (J Med Chem, 1996):

Key:
[1] = molecular target: T1, Adenosine receptor A3 (Homo sapiens) (UniProt P0DMS8); assay: Displacement of specific [125I]AB-MECA binding from human Adenosine A3 receptor expressed in HEK293 cells; format: cell-based; design: concentration or dose not given beside the values
T1 sequence (whole entry): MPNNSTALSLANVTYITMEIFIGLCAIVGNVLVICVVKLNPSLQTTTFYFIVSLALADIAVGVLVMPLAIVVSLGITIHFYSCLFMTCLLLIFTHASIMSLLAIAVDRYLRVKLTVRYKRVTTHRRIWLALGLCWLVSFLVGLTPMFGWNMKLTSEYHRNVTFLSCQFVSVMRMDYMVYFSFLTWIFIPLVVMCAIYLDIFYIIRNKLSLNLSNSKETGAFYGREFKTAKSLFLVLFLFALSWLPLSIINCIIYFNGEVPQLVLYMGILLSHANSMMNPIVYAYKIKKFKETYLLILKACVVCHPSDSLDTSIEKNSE
Procedure, shortened: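 Membranes came from HEK-293 cells stably expressing human A3. Binding used Mg2+-free 50 mM Tris with 1 mM EDTA, pH 8.0, and 0.3 nM final [125I]AB-MECA. Compounds came from DMSO stock, ≤1% final. Duplicates ran 1 h at 37 or 25 °C, then filtration and γ-counting. Nonspecific binding was set with 100 μM (R)-PIA.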

[2] = molecular target: Adenosine receptor A2a (Rattus norvegicus) (UniProt P30543); assay: Displacement of [3H]-CGS- 21680 from Adenosine A2A receptor in rat striatal membranes at 10e-4 M; format: cell membranes; conditions: Membrane
Procedure, shortened: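 Rat striatal membranes were prepared with adenosine deaminase (3 units/mL), including a 30 min step at 30 °C. The enzyme was kept during the [3H]CGS 21680 incubation.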

[3] = molecular target: T2, Adenosine receptor A1 (Rattus norvegicus) (UniProt P25099); assay: Displacement of [3H]PIA from Adenosine A1 receptor in rat brain membranes; format: cell membranes
T2 sequence (whole entry): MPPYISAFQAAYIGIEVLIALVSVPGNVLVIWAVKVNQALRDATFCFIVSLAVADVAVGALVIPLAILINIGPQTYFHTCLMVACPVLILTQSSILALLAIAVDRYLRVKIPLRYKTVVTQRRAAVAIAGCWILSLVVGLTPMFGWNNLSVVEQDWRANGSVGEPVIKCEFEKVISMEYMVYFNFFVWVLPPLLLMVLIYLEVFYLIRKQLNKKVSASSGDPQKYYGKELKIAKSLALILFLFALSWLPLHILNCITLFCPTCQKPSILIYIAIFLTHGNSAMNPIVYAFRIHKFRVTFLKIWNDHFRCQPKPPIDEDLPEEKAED
Procedure, shortened: (§1)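 Rat cortical membranes were pretreated with adenosine deaminase (3 units/mL) for 30 min at 30 °C during preparation. The enzyme was also present during incubation with [3H]-(R)-PIA. Ki values were derived from displacement of specific binding.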

[4] = molecular target: T3, Adenosine receptor A1 (Rattus norvegicus, UniProt P25099); assay: Displacement of specific [3H]PIA binding from adenosine A1 receptor in rat brain membranes.; format: cell membranes; procedure, shortened: as §1
T3 sequence (P25099 whole entry): T2 sequence (whole entry)

[5] = molecular target: T4, Adenosine receptor A3 (Homo sapiens, UniProt P0DMS8); assay: Displacement of [125I]AB-MECA binding to human Adenosine A3 receptor expressed in HEK293 cells; format: cell-based
T4 sequence (P0DMS8 whole entry): T1 sequence (whole entry)
Procedure, shortened: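 Membranes came from HEK-293 cells stably expressing human A3. Compounds came from DMSO stock, ≤1% final. Duplicates ran 1 h at 37 or 25 °C, then filtration and γ-counting. Nonspecific binding was set with 100 μM (R)-PIA.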

[6] = molecular target: Adenosine receptor A2a (Rattus norvegicus, UniProt P30543); assay: Affinity at Adenosine A2A receptor in rat striatal membranes by [3H]- CGS 21680 displacement.; format: cell membranes, Striatum, Membrane
Procedure, shortened: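 Rat striatal membranes were prepared with adenosine deaminase (3 units/mL), including a 30 min step at 30 °C.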

Chain of Adenosine receptor A2a (Rattus norvegicus) (P30543 whole entry): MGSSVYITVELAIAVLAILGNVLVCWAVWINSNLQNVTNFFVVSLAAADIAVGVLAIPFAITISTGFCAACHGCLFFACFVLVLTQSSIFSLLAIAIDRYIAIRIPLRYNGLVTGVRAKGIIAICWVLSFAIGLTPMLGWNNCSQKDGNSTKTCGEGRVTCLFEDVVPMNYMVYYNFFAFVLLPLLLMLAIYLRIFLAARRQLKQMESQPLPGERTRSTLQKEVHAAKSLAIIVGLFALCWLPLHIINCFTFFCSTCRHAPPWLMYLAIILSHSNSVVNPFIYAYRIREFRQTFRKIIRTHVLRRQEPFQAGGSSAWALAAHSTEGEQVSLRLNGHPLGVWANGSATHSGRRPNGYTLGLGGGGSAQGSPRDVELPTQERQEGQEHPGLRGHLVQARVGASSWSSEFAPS
Chain of Adenosine receptor A2a (P30543 whole entry): as above

Row | SMILES | Displacement [1] [%] | further results
1 | COc1ccc(-c2cc(=O)c3ccc(O)cc3o2)cc1OC | 32 | –
2 | COc1cc(OC)c2c(=O)c(OC)c(-c3cc(OC)c(OC)c(OC)c3)oc2c1 | – | Displacement [3]: < 10%
3 | COc1ccc(-c2cc(=O)c3c(O)cc(OC)cc3o2)cc1 | 69 | Displacement [3]: < 10%; Displacement [2]: < 10%
4 | Cc1ccc(-c2cc(=O)c3c(C)c(C)c(C)cc3o2)cc1 | – | Ki [4]: 1.29 µM; Ki [5]: 4.48 µM
5 | O=c1c(-c2ccc(O)cc2)coc2cc(O)cc(O)c12 | 20 | –
6 | O=c1cc(-c2ccccc2)oc2c1ccc1ccccc12 | 71 | –
7 | COc1ccc2c(=O)c(O)c(-c3ccc(O)c(O)c3)oc2c1 | – | Ki [5]: 1.38 µM
8 | O=c1cc(-c2ccccc2)oc2cc(O)ccc12 | 41 | –
9 | O=c1cc(-c2ccccc2)oc2cccc(O)c12 | 47 | –
10 | COc1cc(O)c2c(c1)OC(c1ccc(O)cc1)CC2=O (stereo not given) | – | Ki [4]: 8.18 µM; Ki [5]: 3.4 µM; Ki [6]: 35.6 µM
11 | O=c1cc(-c2ccc(O)cc2)oc2cc(O)cc(O)c12 | 63 | –
12 | O=c1cc(-c2ccccc2)oc2ccc3ccccc3c12 | 12 | Displacement [2]: < 10%
13 | O=C1c2c(O)cc(O)cc2OC(c2ccc(O)c(O)c2)C1O (racemic) | – | Displacement [3]: < 10%

More lines, main results first:

Row | Displacement [1] [%] | SMILES | further results
14 | < 10 | O=C1c2cc(O)c(O)cc2C2c3ccc(O)c(O)c3OCC12O (stereo not given) | Displacement [2]: 28%
15 | 52 | O=C1c2ccccc2-c2cc3c(cc21)OCO3 | –
16 | 63 | COc1cc2c(c(O)c1OC)c(=O)c1ccccc1n2C | –
17 | < 10 | COC1C=CC23c4cc5c(cc4C[N+](C)(CC2OC(C)=O)C3C1)OCO5 (stereo not given) | Displacement [2]: < 10%
18 | 63 | COc1c(O)cc2oc(-c3ccc(O)cc3)cc(=O)c2c1O | –
19 | < 10 | COc1cc2c3c(c1)c1cc4c(cc1c(=O)n3CC2)OCO4 | Displacement [2]: < 10%
20 | 19 | CCn1c2c(c3cc4c(cc3c1=O)OCO4)C(=O)CCC2 | –
21 | < 10 | COc1cc2c3c(oc(=O)c2cc1OC)CCCC3=O | –
